Hits are enriched below; roughly 3.2% of the tested compounds scored in any of these assays.
Plk1 PBD FP: Plk1 polo box domain binding inhibitors, primary screen, biochemical, fluorescence polarization | Serine/threonine-protein kinase PLK1 (Homo sapiens), P53350 | Plk1 PBD phosphopeptide binding | inhibition, %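 (tested at about 20 µM)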 | 97,000 compounds, 0.13% hits | AID 693, 2007; in the data active = inhibition above about 34%, passing the limit was not always enough
hDAT+cocaine: changed hDAT dopamine uptake under cocaine IC80, either direction, primary screen, cocaine antagonist project, cell-based, LLC-PK1 hDAT, [14C]-dopamine uptake, MLSMR | Sodium-dependent dopamine transporter (Homo sapiens), Q01959 | LLC-PK1 hDAT cells, [14C]-dopamine uptake with cocaine IC80; actives deviate in either direction | B-score at 10 µM | 110,000 compounds, 1.3% hits;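 active = Z score or B-score, a plate-position-corrected score, falls beyond the plate's 99.7% confidence bounds, in either direction; inactive = both scores lie inside the 99.7% bounds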;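 also: scored against the spread of the other compound wells on the same plate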
EphB4 antag: EphB4-ephrin-B2 interaction antagonists, primary screen, biochemical, TNYL-RAW peptide probe, fluorescence polarization. AID 720, 2007. 97,000 compounds, 0.15% hits. inhibition, % at 7 µM. Ephrin type-B receptor 4 (Homo sapiens), P54760. EphB4 LBD / TNYL-RAW-Alexa532 peptide;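 active = inhibition above the screen-wide mean inhibition plus 3 SD, cut at about 15% in these data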;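 also: 0% = DMSO wells and 100% = excess unlabeled TNYL-RAW peptide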
HIV Rev-RRE inh: HIV-1 Rev-RRE binding inhibitors, primary screen, biochemical, FRET, protein-RNA interaction | P05866 | Rev peptide-RRE RNA binding | inhibition, % at 8 µM | 97,000 compounds, 0.79% hits | AID 704, 2007;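 active = inhibition above the screen-wide mean plus 3 SD, cut at about 35% in these data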;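 also: 0% = median DMSO wells and 100% = median Neomycin B control wells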
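Test system – labelled RRE RNA duplex and labelled Rev peptide · Reagent – labelled Rev peptide · Doses – one concentration, 8 µM nominal · Incubation – 5 + 15 min at 25 °C · Signal – FRET fluorescence readout · Read-out basis – % inhibition of FRET ratio versus controls · Control set – DMSO wells as 0% and neomycin B wells as 100% inhibition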
PLK1 inh: human PLK1 kinase inhibitors, primary screen, biochemical, TR-FRET; Serine/threonine-protein kinase PLK1 (Homo sapiens), P53350; recombinant PLK1 kinase, TR-FRET peptide phosphorylation; inhibition, % at 10 µM; 97,000 compounds, 0.53% hits; AID 619, 2007;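 active = inhibition of 50% or more in the single-concentration screen; inactive = inhibition below 50%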;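 also: 0% = DMSO max control and 100% = H-89 dihydrochloride min control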
FAK blocker: FAK kinase inhibitors, primary screen, biochemical. Focal adhesion kinase 1 (Homo sapiens), Q05397. biochemical FAK kinase activity assay. inhibition, %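 (tested at 7 µM)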. 97,000 compounds, 0.84% hits. AID 727, 2007; in the data active = inhibition above about 19%;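 also: 0% = DMSO and 100% = reference compound high control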
Starred values were filed as active, the others as inactive; / = not tested or not shown; [ ] = dose if it differs, or a comment.

SMILES	Plk1 PBD FP	hDAT+cocaine	EphB4 antag	HIV Rev-RRE inh	PLK1 inh	FAK blocker
COc1ccc(N2C(=O)CS/C2=C\[N+](=O)[O-])cc1	11	-0.29	-2	0	-9	-5
O=C(CSc1nc(-c2ccco2)cc(C(F)(F)F)n1)NC1CCCC1	18	-0.75	-2	0	69*	2
COc1cccc(N2CC(O)=C(c3nc4ccccc4c(=O)[nH]3)C2=N)c1	-23	0.26	-3	2	-1	3
COc1ccc(-c2csc(N3C(=N)SCC3=O)n2)cc1	-35	1.9*	3	6	-4	-1
Cc1ccccc1NC(=O)NCCN1C(=O)C2C3C=CC(C3)C2C1=O (stereo unspecified)	-21	-0.047	1	8	-1	0
CCCCSc1nnc(-c2cc(Br)ccc2N)c(=O)[nH]1	-3	0.12	1	5	-15	-5
COC(=O)c1cccc(NC(=O)Nc2ccc(Cl)c(Cl)c2)c1	12	-0.026	-1	7	-8	4
N#C/C(=C\c1cc([N+](=O)[O-])c(N2CCOCC2)cc1N1CCOCC1)c1nc2ccccc2[nH]1	13	-0.4	0	7	-10	5
COc1ccc(Cl)cc1S(=O)(=O)N1CCN=C1C	5	0.72	-7	1	64*	0
COC(=O)COc1ccc2c(-c3ccc(OC)cc3)cc(=O)oc2c1	6	0.19	-6	11	0	-1
C/C(=N/NC(=O)CNc1ccc(C)cc1)c1ccc(Br)s1	-6	-0.061	-9	-9	-16	-1
Cc1cc(Cl)cc2c1NC(=O)[C@]21[C@@H]2C(=O)N(Cc3ccccc3)C(=O)[C@@H]2[C@@H]2CCCN21	-29	3.7*	-9	7	-16	2
CNC(=O)OC(C)CNS(=O)(=O)c1ccc(C)cc1 (stereo unspecified)	20	0.55	-9	6	-5	0
C#CCNC(=O)C1=C[C@@H](C)[C@H](CCCO)[C@@H](OCC)O1	/	0.6	/	/	/	/
O=C(/C=C/c1ccccc1)c1ccccc1	/	0.54	/	/	/	/
Cc1cccc2c(C(=O)O)c3c(nc12)CCCCC3	-8	-0.56	17*	10	-3	-3
O=[N+]([O-])c1cccc(-c2nnn(C34CC5CC(CC(C5)C3)C4)n2)c1	-18	0.054	0	12	-2	1
COc1ccc(CCNc2oc(-c3ccccc3OC)nc2C#N)cc1OC	-15	4.6*	12	4	-11	1
CCOC(=O)CN1C(=O)N[C@@H](c2ccccc2)[C@H](C(C)=O)[C@H]1C	/	-0.31	/	/	/	/
CCNc1c2c3c(cccc3n(C)c1=O)C(=O)c1ccccc1-2	-106	0.38	26*	142*[fluorescence artefact?]	-101	12
COc1cccc(C2CC(c3c(-c4ccccc4)c4cc(Cl)ccc4[nH]c3=O)=NN2S(C)(=O)=O)c1OC (stereo unspecified)	-3	1.6	5	10	-2	9
CC(C)(C)OC(=O)N1CCC[C@H]1c1nnc(SCc2ccc(Cl)cc2Cl)o1	10	-2.1*	2	4	-11	4
O=C(NNC(=O)C1CCCCC1)C(=O)NC1CCCCC1	-11	0.13	16*	9	-11	4
O=c1[nH]c2cc3c(cc2cc1C(c1nnnn1C1CCCCC1)N1CCSCC1)OCCO3 (stereo unspecified)	-16	/	1	51*	-28	1
CCOC(=O)c1c(C)[nH]c(C=Nc2ccccc2)c1O	-12	0.55	-9	16	-2	-8
SMILES	Plk1 PBD FP	hDAT+cocaine	EphB4 antag	HIV Rev-RRE inh	PLK1 inh	FAK blocker
N#C/C(=C/c1ccc(N2CCOCC2)o1)c1ccc(Br)cc1	-171	-1.3	-11	123*[fluorescence artefact?]	-16	2
CCOC(=O)c1[nH]c(C)c(C(=O)OCC(=O)N2CCc3ccccc32)c1C	18	-1.1	4	4	-11	0
CCN1CC=C2C(C#N)=C(N)C(C#N)(C#N)C(CCc3ccccc3)C2C1 (stereo unspecified)	-32	1.5	-5	86*[fluorescence artefact?]	6	2
COc1ccc(/C=N/OCC(=O)N2CC3(C)CC2CC(C)(C)C3)cc1 (stereo unspecified)	-7	3.7*	-1	1	1	-6
CCOC(=O)c1cnc2ccc(C)cc2c1Sc1ccc(F)cc1	-15	/	-6	20	-2	11
O=C(O)C1C2C=CC3(CN(Cc4ccco4)C(=O)C13)O2 (stereo unspecified)	2	0.0014	-3	6	58*	0
C=CCn1c(=NC(=O)CN2C(=O)CCC2=O)sc2cccc(OC)c21	-16	-0.11	1	-2	-11	-2
CCOC(=O)C(C(=O)NCCCN1CCOCC1)C1CCCCC1 (stereo unspecified)	16	0.83	4	-2	-21	19*
CCOC(=O)c1cnc2ccc(OCC)cc2c1N1CCN(c2ccccc2)CC1	1	1.8	-4	-2	-5	-2
CC1(C)CC(=O)C2=C(C1)OC(N)=C(C#N)C2c1ccccc1 (stereo unspecified)	-20	-0.03	1	6	-10	-1
O=C(NCCN1C(=O)C2C3C=CC(C3)C2C1=O)NCc1ccccc1 (stereo unspecified)	12	0.033	-7	5	54*	1
Cc1ccc(C)c(S(=O)(=O)NCc2ccc(C(=O)N3CCN(C)CC3)cc2)c1	-6	-1.2	-3	7	-15	-2
Cc1ccc(-n2c(SCC(=O)NCc3cccs3)nnc2-c2ccoc2C)cc1	-5	2.6*	2	3	-5	0
CCCn1nc2cc(C(=O)NCc3ccc(OC)cc3)ccc2c1OCC	-4	2.3*	-3	7	-16	3
O=C1CCCC2=C1C(c1ccc(Cl)cc1)N1C(=O)CCSC1=N2 (stereo unspecified)	10	0.091	2	6	-4	1
COc1cc(-c2nc3n(n2)C(c2cccc(OC)c2OC)C2=C(CCCC2=O)N3)cc(OC)c1OC (stereo unspecified)	-7	2.7*	-4	-3	-7	-3
CCOC(=O)c1[nH]c(C)c(C(=O)NCCCN2CCOCC2)c1C	-14	-5*	0	11	-6	-2
O=C(NCc1cccc(Cl)c1)c1cnccn1	-22	-0.089	7	18	-5	-1
Cc1csc(NC(=O)CSc2nc(C(C)C)nc3c2c(=O)n(C)c(=O)n3C)n1	12	-0.83	0	8	66*	-2
